Experimental data reported in ChEMBL document CHEMBL1122463, “2,3-dihydro-3-(1-pyrryl)spiro[benzofuran-2,4'-piperidine]s and 2,3-dihydro-3-(1-pyrryl)spiro[benzofuran-2,3'-pyrrolidine]s: novel antihypertensive agents” (1983).
Where “and” joins values, the source holds several entries; their conditions need not be identical. Equal entries are not always repeated.

Columns and labels:
Assay type in all cases: functional, Blood
Rattus norvegicus [1] = test: Oral hypotensive activity in spontaneously hypertensive rats by using tail-cuff method measured as change in systolic BP at the dose of 10 mg/kg po.
Outline: (§1)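 SHR of the Okamoto-Aoki strain, dosed orally every day with compound suspended in distilled water with Tween 80. Systolic pressure was taken by tail-cuff plethysmography on day 1 (predose, 2 h), day 3 (predose, 2 h) and day 5 (predose, 2 and 4 h). Initial BP is the pretreatment systolic pressure, with 4–8 rats per dose in the dose-response screen.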

Rattus norvegicus [2] = test: Oral hypotensive activity in spontaneously hypertensive rats by using tail-cuff method measured as change in systolic BP at the dose of 25 mg/kg po.; outline: as §1
Rattus norvegicus [3] = test: Oral hypotensive activity in spontaneously hypertensive rats by using tail-cuff method measured as change in systolic BP at the dose of 50 mg/kg po.
Outline: (§2)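 Okamoto-Aoki strain spontaneously hypertensive rats. Compounds were suspended in distilled water with Tween 80 and given orally every day at 50, 30, 10 or 3 mg/kg. Systolic BP was measured by tail-cuff plethysmography on day 1 (predose and 2 h), day 3 (predose and 2 h) and day 5 (predose, 2 and 4 h). The screen used 4 rats; dose-response used 4–8 rats per dose.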

Rattus norvegicus [4] = species on record: Rattus norvegicus; test: Oral hypotensive activity in spontaneously hypertensive rats by using tail-cuff method measured as change in systolic BP
Outline: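 Okamoto-Aoki spontaneously hypertensive rats. Compound suspended in distilled water with Tween 80, given po daily, screening dose 50 mg/kg, dose-response at 50, 30, 10 or 3 mg/kg unless stated. Systolic BP by tail-cuff plethysmography on day 1 predose and 2 h, day 3 predose and 2 h, and day 5 predose, 2 and 4 h. Reported as peak decrease on day 3 (or day 5) at 2 h ± SEM. n = 4 in screen, 4–8 per dose.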

Rattus norvegicus [5] = species on record: Rattus norvegicus; test: Oral hypotensive activity in spontaneously hypertensive rats by using tail-cuff method measured as the initial BP; outline: as §2

c1ccc2c(c1)OC1(CCNCC1)C2n1cccc1 (stereo not given)
BP (Rattus norvegicus [1]): 198 mmHg
Delta blood pressure (Rattus norvegicus [1]): 33 mmHg
BP (Rattus norvegicus [2]): 200 mmHg
Delta blood pressure (Rattus norvegicus [2]): 49 mmHg
BP (Rattus norvegicus [3]): 189 mmHg
Delta blood pressure (Rattus norvegicus [3]): 43 mmHg

CN1CCC2(C1)Oc1ccccc1C2n1cccc1 (stereo in doubt; 11)
BP (Rattus norvegicus [3]; 50 mg/kg): 180 mmHg
Delta blood pressure (Rattus norvegicus [3]; 50 mg/kg): 14 mmHg

O=C(CCCN1CCC2(CC1)Oc1ccccc1C2n1cccc1)c1ccc(F)cc1 (stereo not given)
Delta blood pressure (Rattus norvegicus [4]): 37 mmHg
BP (Rattus norvegicus [5]): 199 mmHg

CCCN1CCC2(CC1)Oc1ccccc1C2n1cccc1 (stereo not given)
Delta blood pressure (Rattus norvegicus [4]): 14 mmHg
BP (Rattus norvegicus [5]): 177 mmHg

c1ccc(CCN2CCC3(CC2)Oc2ccccc2C3n2cccc2)cc1 (stereo not given)
BP (Rattus norvegicus [5]): 203 mmHg and 180 mmHg and 176 mmHg

CCN(CC)CCN1CCC2(CC1)Oc1ccccc1C2n1cccc1 (stereo not given)
Delta blood pressure (Rattus norvegicus [4]): 38 mmHg
BP (Rattus norvegicus [5]): 185 mmHg
